Test results from ChEMBL document CHEMBL3045293, “Effect of the herbicides terbuthylazine and glyphosate on photosystem II photochemistry of young olive (Olea europaea) plants” (J Agric Food Chem, 2011).

Assays:
Assay type in all cases: organism-based
Olea europaea [1] = experiment: Toxicity in young Olea europaea (olive) plants assessed as induction of chronic photoinhibition of photosystem II at 3 kg/ha measured 60 days post dose in presence of oil Olea europaea (olive)-mill waste; conditions: in vivo, 1440 h
Olea europaea [2] = experiment: Toxicity in young Olea europaea (olive) plants assessed as reduction in photosynthetic rate at 3 kg/ha measured 15 days post dose; conditions: in vivo, 360 h
Summary of the method: (§1)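 Gas exchange (net photosynthetic rate, stomatal conductance, intercellular CO2) measured on young olive plants in triplicate pots. Herbicide was applied to the soil surface 24 h after OW addition, and pots without herbicide or OW served as controls. Readings were taken 24 h, 15 days and 60 days after treatment. Values are mean ± SE, n = 9, compared by Tukey test (P < 0.05).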

Olea europaea [3] = experiment: Toxicity in young Olea europaea (olive) plants assessed as induction of chronic photoinhibition of photosystem II at 3 kg/ha measured 60 days post dose; conditions: in vivo, 1440 h
Olea europaea [4] = experiment: Toxicity in young Olea europaea (olive) plants assessed as reduction in photosynthetic rate at 3 kg/ha measured 15 days post dose in presence of oil Olea europaea (olive)-mill waste; conditions: in vivo, 360 h; summary of the method: as §1
Olea europaea [5] = experiment: Toxicity in young Olea europaea (olive) plants assessed as reduction in intracellular CO2 level at 3 kg/ha measured 15 days post dose in presence of oil Olea europaea (olive)-mill waste; conditions: in vivo, 360 h; summary of the method: as §1
Olea europaea [6] = experiment: Toxicity in young Olea europaea (olive) plants assessed as reduction in stomatal conductance at 3 kg/ha measured 15 days post dose; conditions: in vivo, 360 h; summary of the method: as §1
Olea europaea [7] = experiment: Toxicity in young Olea europaea (olive) plants assessed as effect on maximum quantum efficiency of photosystem II at 3 kg/ha measured at midday 24 hr post dose; conditions: in vivo
Summary of the method: (§2)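 Leaves of potted young olive plants; herbicide applied to the soil surface 24 h after olive-mill waste (OW) amendment; triplicate pots; untreated pots without herbicide or OW as controls. Modulated chlorophyll fluorescence (portable fluorimeter) read at 24 h, 15 days and 60 days. Light- and dark-adapted parameters taken at dawn (1–7 μmol m2 s1) and midday (1700 μmol m2 s1), after 30 min dark adaptation in leaf-clips.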

Olea europaea [8] = experiment: Toxicity in young Olea europaea (olive) plants assessed as reduction in intracellular CO2 level at 3 kg/ha measured 15 days post dose; conditions: in vivo, 360 h; summary of the method: as §1
Olea europaea [9] = experiment: Toxicity in young Olea europaea (olive) plants assessed as effect on maximum quantum efficiency of photosystem II at 3 kg/ha measured 15 days post dose; conditions: in vivo, 360 h; summary of the method: as §2
Olea europaea [10] = experiment: Toxicity in young Olea europaea (olive) plants assessed as reduction in photosynthetic rate at 3 kg/ha measured 60 days post dose; conditions: in vivo, 1440 h; summary of the method: as §1
Olea europaea [11] = experiment: Toxicity in young Olea europaea (olive) plants assessed as reduction in non-photochemical quenching photosystem II at 3 kg/ha measured 15 days post dose; conditions: in vivo, 360 h; summary of the method: as §2
Olea europaea [12] = experiment: Toxicity in young Olea europaea (olive) plants assessed as reduction in stomatal conductance at 3 kg/ha measured 60 days post dose; conditions: in vivo, 1440 h; summary of the method: as §1
Olea europaea [13] = experiment: Toxicity in young Olea europaea (olive) plants assessed as reduction in intracellular CO2 level at 3 kg/ha measured 60 days post dose in presence of oil Olea europaea (olive)-mill waste; conditions: in vivo, 1440 h; summary of the method: as §1
Olea europaea [14] = experiment: Toxicity in young Olea europaea (olive) plants assessed as reduction in photosynthetic rate at 3 kg/ha measured 60 days post dose in presence of oil Olea europaea (olive)-mill waste; conditions: in vivo, 1440 h; summary of the method: as §1
Olea europaea [15] = experiment: Toxicity in young Olea europaea (olive) plants assessed as reduction in intracellular CO2 level at 3 kg/ha measured 60 days post dose; conditions: in vivo, 1440 h; summary of the method: as §1
Olea europaea [16] = experiment: Toxicity in young Olea europaea (olive) plants assessed as reduction in quantum efficiency of photosystem II at 3 kg/ha measured 15 days post dose; conditions: in vivo, 360 h; summary of the method: as §2
Olea europaea [17] = experiment: Toxicity in young Olea europaea (olive) plants assessed as reduction in non-photochemical quenching photosystem II at 3 kg/ha measured 60 days post dose; conditions: in vivo, 1440 h; summary of the method: as §2
Olea europaea [18] = experiment: Toxicity in young Olea europaea (olive) plants assessed as reduction in quantum efficiency of photosystem II at 3 kg/ha measured 60 days post dose; conditions: in vivo, 1440 h; summary of the method: as §2
Olea europaea [19] = experiment: Toxicity in young Olea europaea (olive) plants assessed as stomatal conductance at 3 kg/ha measured 60 days post dose in presence of oil Olea europaea (olive)-mill waste; conditions: in vivo, 1440 h; summary of the method: as §1
Olea europaea [20] = experiment: Toxicity in young Olea europaea (olive) plants assessed as reduction in maximum quantum efficiency of photo system measured by Fv/Fm ratio 2 at 3 kg/ha measured 60 days post dose (reference value: 0.8); conditions: in vivo, 1440 h; summary of the method: as §2
Olea europaea [21] = experiment: Toxicity in young Olea europaea (olive) plants assessed as stomatal conductance at 3 kg/ha measured 15 days post dose in presence of oil Olea europaea (olive)-mill waste; conditions: in vivo, 360 h; summary of the method: as §1

| SMILES | Activity (Olea europaea [1]) | Activity (Olea europaea [2]) | Activity (Olea europaea [3]) | Activity (Olea europaea [4]) | Activity (Olea europaea [5]) | Activity (Olea europaea [6]) | Activity (Olea europaea [7]) | Activity (Olea europaea [8]) | Activity (Olea europaea [9]) | Activity (Olea europaea [10]) | Activity (Olea europaea [11]) | Activity (Olea europaea [12]) | Activity (Olea europaea [13]) | Activity (Olea europaea [14]) | Activity (Olea europaea [15]) | Activity (Olea europaea [16]) | other results |
| --- | --- | --- | --- | --- | --- | --- | --- | --- | --- | --- | --- | --- | --- | --- | --- | --- | --- |
| O=C(O)CNCP(=O)(O)O [GLYPHOSATE] | Non-toxic | Non-toxic | Non-toxic | Toxic | Toxic | Non-toxic | Toxic | Non-toxic | Toxic | Non-toxic | Non-toxic | Non-toxic | Non-toxic | Non-toxic | Non-toxic | Non-toxic | – |
| CCNc1nc(Cl)nc(NC(C)(C)C)n1 [Terbuthylazine] | Non-toxic | Toxic | Toxic | Non-toxic | Non-toxic | Toxic | Toxic | Toxic | Toxic | Toxic | Non-toxic | Non-toxic | Non-toxic | Non-toxic | Non-toxic | Non-toxic | Activity (Olea europaea [17]): Toxic; Activity (Olea europaea [18]): Toxic; Activity (Olea europaea [19]): Non-toxic; Ratio (Olea europaea [20]): 0.6; Activity (Olea europaea [21]): Non-toxic |
